Measurements from ChEMBL document CHEMBL4513216, “Probing the Open Global Health Chemical Diversity Library for Multistage-Active Starting Points for Next-Generation Antimalarials” (ACS Infect Dis, 2020).

Test: Toxicity liver stage against HepG2, at 10uM
Format: cell-based
Parameters: test concentration 10 uM, cell line HepG2-A16-CD81EGFP
Conditions: human, HepG2-A16-CD81EGFP cells; read-out: INHIBITION
Summary of the method: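 Uninfected HepG2-A16-CD81EGFP cells, 3 × 10^3 per well, 1536-well, plated on prespotted compound at 10 μM final, parasite-free screening media added to match infected plates; puromycin 10 μM positive, DMSO 0.5% negative; run in parallel with 48 h PbLuc assay at 37 °C, 5% CO2; viability by CellTiter-Glo luminescence, normalized to controls.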
In the case of `CCNC(=O)N1CCc2ccc(NC(=O)NCCOCC)cc21`, the cytotoxicity at 10 µM is reported as -3.86%. For `O=C1COC2(CCN(Cc3ccoc3)CC2)CN1c1ccsc1`, the cytotoxicity at 10 µM was 3.09%. For `Cc1c(-c2ccccc2)nc2c(c(C)c(C)n2CCN(C)C)c1N`, the cytotoxicity at 10 µM was 24.6%. `COc1ccc(CNCCc2cc(F)cc3c2OCOC3)c(OC)c1` gave a cytotoxicity at 10 µM of -3.41%. With `OCC1CCCCN1Cc1cc(O)c2cccc(F)c2n1` (stereo not given) the cytotoxicity at 10 µM was -0.357%. Work on `O=C([C@@H]1Cc2[nH]cnc2CN1Cc1cc2ccccc2o1)N1CCCC1` yielded a cytotoxicity at 10 µM of 2.23%. With `CC(C)CN1CCC2(Cc3ccccc3NC2=O)C1` (stereo not given) the cytotoxicity at 10 µM was 6.86%. `Cc1cc(NC(=O)NCC(O)c2ccc(F)c(F)c2)n(C)n1` (stereo not given) showed a cytotoxicity at 10 µM of -21.1%. `COCCc1noc(-c2ccc(N[C@H]3CCCCNC3=O)nc2)n1` showed a cytotoxicity at 10 µM of 6.9%. `COCCn1cc(CC(=O)Nc2nc3c(s2)CCC3)c2ccccc21` gave a cytotoxicity at 10 µM of 32.8%. Work on `Cc1cc(CN2CCc3nc(N4CCOCC4)nc(O)c3CC2)c(C)s1` yielded a cytotoxicity at 10 µM of 6.3%. In the case of `CCN1C(=O)C(c2ccccc2)CC12CCN(Cc1cccnc1)CC2` (stereo not given), the cytotoxicity at 10 µM is reported as 4.65%. `O=C1CCCC2=Nc3nonc3NC(c3ccccc3F)C12` (stereo not given) showed a cytotoxicity at 10 µM of 1.08%. Molecule `CC(NC(=O)C1CCCCC1)c1cc(O)nc(-c2cccnc2)n1` (stereo not given) has a cytotoxicity at 10 µM of 5.84%. `Cc1ccc(N(CC(=O)c2ccc(Br)cc2)C2=NCCCCC2)cc1` gave a cytotoxicity at 10 µM of 36.5%. Work on `COCCNCc1cc2cc(C)cc(C)c2[nH]c1=O` yielded a cytotoxicity at 10 µM of -2.13%. With `CCn1ccnc1CN1CCCN(C(=O)Cc2ccccc2C)CC1` the cytotoxicity at 10 µM was -1.99%. Molecule `CCCc1cncnc1N1CCC(NCCc2nc(O)cc(O)n2)CC1` has a cytotoxicity at 10 µM of 5.99%. `Nc1ccnc(C(=O)N2CCCC3(CCC(=O)N(C4CCCC4)C3)C2)c1` (stereo not given) gave a cytotoxicity at 10 µM of -19.8%. `Nc1nc2c(c(NCc3nccs3)n1)CCN(CC1CCCC1)CC2` showed a cytotoxicity at 10 µM of 4.36%. `Cn1c(-c2ccccc2Cl)nc2cc(C(=O)NCCS(C)(=O)=O)cnc21` gave a cytotoxicity at 10 µM of -3.2%. With `O=C(O)c1nnn(-c2ccc(C(F)(F)F)cc2)c1-c1ccncc1` the cytotoxicity at 10 µM was 7.33%. `Cc1cccc(-c2noc(CN3CC(n4cc(C)cn4)C3)n2)c1` gave a cytotoxicity at 10 µM of -8.8%. Molecule `COCCNC(=O)c1cc(-n2cccc2)ccc1Cl` has a cytotoxicity at 10 µM of -3.45%. `COc1nc2c(cc1C(=O)NCCc1nc(C)c(C(=O)O)s1)CCC2` gave a cytotoxicity at 10 µM of 13.3%. Work on `CCC(CO)N(Cc1ccccn1)Cc1c[nH]nc1-c1ccc(F)cc1` (stereo not given) yielded a cytotoxicity at 10 µM of -1.83%. Work on `CN1CCN(C(=O)N2CCCC(c3nccn3CC3CCC3)C2)CC1` (stereo not given) yielded a cytotoxicity at 10 µM of 6.64%. `CCOCCN1CCN(CCCS(C)(=O)=O)CC1C` (stereo not given) showed a cytotoxicity at 10 µM of -4.14%. With `COCC(=O)N1C[C@H]2CCC[C@@]2(COC)C1` the cytotoxicity at 10 µM was 5.93%. With `CC(C)(C)OC(=O)NC1CCCN(Cc2cccc(O)c2)C1` (stereo not given) the cytotoxicity at 10 µM was -45.3%. With `O=C(N1CCC(O)(C(F)(F)F)C1)C1(c2cccc(Cl)c2)CC1` (stereo not given) the cytotoxicity at 10 µM was -2.72%. Molecule `O=C(NC1CCN(C2CC2)CC1)c1cn(-c2ccc(Cl)cc2)nn1` has a cytotoxicity at 10 µM of -2.87%. In the case of `c1cnnc(NCC2CN(CCn3cncn3)CCO2)c1` (stereo not given), the cytotoxicity at 10 µM is reported as -3.16%. `Cc1c(C(C)NC(=O)N2CCN(C3CCCC3)CC2)cnn1C` (stereo not given) gave a cytotoxicity at 10 µM of 3.02%. `CC(=O)Cn1nc(-c2ccccc2F)ccc1=O` gave a cytotoxicity at 10 µM of 0.477%. `CS(=O)(=O)Nc1cnn(Cc2cccc(Cl)c2)c1` gave a cytotoxicity at 10 µM of -2.44%. For `CC(NC(=O)CSCC(N)=O)c1ccccc1Oc1ccccc1` (stereo not given), the cytotoxicity at 10 µM was 4.84%. In the case of `Cc1ccc(C)c(-n2ncc(C(=O)N(C)CCc3ccccn3)c2N)c1`, the cytotoxicity at 10 µM is reported as -1.57%. In the case of `CCC(C)NC(=O)CS(=O)(=O)Cc1cc(Cl)ccc1OC` (stereo not given), the cytotoxicity at 10 µM is reported as 10.8%. `CN(Cc1ccccc1)C1COC2(CCN(Cc3nccs3)CC2)C1` (stereo not given) gave a cytotoxicity at 10 µM of -19.5%. Molecule `O=C(NCCc1ccccn1)NC1CCN(c2ccccc2)C1=O` (stereo not given) has a cytotoxicity at 10 µM of -2.84%. Molecule `Cc1cc(C)n(-c2ccc(CNCc3ccc(F)cc3F)cn2)n1` has a cytotoxicity at 10 µM of -12.2%. Molecule `CC1(C(=O)N2CCN(c3cnccn3)CC2)CNCCO1` (stereo not given) has a cytotoxicity at 10 µM of 6.99%. For `CC(NC(=O)NCCCO)c1ccc2c(c1)NC(=O)CO2` (stereo not given), the cytotoxicity at 10 µM was -3.05%. For `CCOc1ccc(C#N)cc1NC(=O)N1CCOC(C(N)=O)C1` (stereo not given), the cytotoxicity at 10 µM was 12.9%. Molecule `CCc1nnc(CS(=O)(=O)c2ccc(C)c(C)c2)n1C` has a cytotoxicity at 10 µM of 0.617%. Work on `O=C1CC2(CCSC2)C(=O)N1Cc1ncc(-c2ccccc2)o1` (stereo not given) yielded a cytotoxicity at 10 µM of 14.4%. For `Cc1cc(F)ccc1S(=O)(=O)N1CCN(C)c2ccncc21`, the cytotoxicity at 10 µM was 8.29%. `CCCNC(=O)CN1CCOC(CC)C1` (stereo not given) gave a cytotoxicity at 10 µM of 2.98%. Molecule `O=C(NCc1ccc(Cl)cc1)C1CCCN(c2ccc3nncn3n2)C1` (stereo not given) has a cytotoxicity at 10 µM of 6.44%. With `Cc1nc2c(c(=O)[nH]1)CN(Cc1ccc3c(c1)CCCN3C)CC2` the cytotoxicity at 10 µM was -3.55%. With `COc1ccc(CNC(=O)NCC(=O)NC2CC2)c(C(F)(F)F)c1` the cytotoxicity at 10 µM was 6.41%. Molecule `O=C1CC(NS(=O)(=O)c2ccc(F)c(Cl)c2)CN1` (stereo not given) has a cytotoxicity at 10 µM of 6.32%. For `CCn1ncc(CNc2[nH]cnc3nncc2-3)c1C`, the cytotoxicity at 10 µM was 2.76%. `Cc1noc(-c2ccc(N(C)Cc3ccncc3C)nc2)n1` showed a cytotoxicity at 10 µM of -15.1%.
